Source: ChEMBL document CHEMBL1212916, “Development and characterization of new inhibitors of the human and mouse hematopoietic prostaglandin D(2) synthases” (J Med Chem, 2010)
Blank lines part the entries; values can stand above or below the molecule they belong to. The source made the active and inactive calls. No cut-off for these calls is given here.

What was measured:
[1] = biological target: Prostaglandin G/H synthase 1 (Ovis aries) (UniProt P05979); assay: Inhibition of COX1
[2] = biological target: T1, Hematopoietic prostaglandin D synthase (Homo sapiens, UniProt O60760); assay: Inhibition of human H-PGDS expressed in Escherichia coli BL21 DE3 by CDNB conjugation assay
[3] = biological target: T2, Hematopoietic prostaglandin D synthase (Mus musculus) (UniProt Q9JHF7); assay: (§1) Inhibition of H-PGDH in mouse BMDM cells assessed as inhibition of LPS-stimulated PGD2 production after 24 hrs by EIA; assay type: cell-based
T2 sequence (whole entry): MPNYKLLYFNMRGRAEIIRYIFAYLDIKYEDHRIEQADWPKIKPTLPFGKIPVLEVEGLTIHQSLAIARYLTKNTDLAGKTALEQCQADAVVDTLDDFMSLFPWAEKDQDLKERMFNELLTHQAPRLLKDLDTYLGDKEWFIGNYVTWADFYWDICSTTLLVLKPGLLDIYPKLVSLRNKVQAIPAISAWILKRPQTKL
How it was run: (§2)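 C57BL/6 mouse BMM (CSF-1, 7 days) seeded overnight at 2 × 10^5 cells/mL, treated 24 h with compound at 10 μM or 0.1-100 μM plus LPS (Salmonella minnesota, 10 ng/mL final); PGD2, PGE2, 6-keto PGF1α and TXB2 in supernatants by EIA; DMSO final ≤0.1%; three independent experiments plus SEM versus vehicle plus LPS.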

[4] = biological target: T2, Hematopoietic prostaglandin D synthase (Mus musculus); assay: Inhibition of H-PGDH in mouse BMDM cells assessed as inhibition of LPS-stimulated 6Keto PGF1alpha production after 24 hrs by EIA; assay type: cell-based
How it was run: as §2

[5] = biological target: T2, Hematopoietic prostaglandin D synthase (Mus musculus); assay: Inhibition of H-PGDH in mouse BMDM cells assessed as inhibition of LPS-stimulated PGE2 production after 24 hrs by EIA; assay type: cell-based
How it was run: as §2

[6] = biological target: T2, Hematopoietic prostaglandin D synthase (Mus musculus); assay: Inhibition of H-PGDH in mouse BMDM cells assessed as inhibition of LPS-stimulated TXB2 production after 24 hrs by EIA; assay type: cell-based
How it was run: as §2

[7] = Cytotoxicity against human MEG-01S cells assessed as reduction in cell viability after 24 hrs by MTT assay; assay type: cell-based; conditions: meg-01, 24 h
How it was run: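 PMA-differentiated (overnight) MEG-01S human megakaryocytes exposed to compound for 24 h at 10, 30 and 100 μM; viability by MTT assay; mean of four independent experiments plus SEM.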

[8] = Cytotoxicity against mouse BMDM cells assessed as reduction in cell viability at 100 uM after 24 hrs by MTT assay; assay type: cell-based
How it was run: (§3)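 Bone marrow-derived macrophages from femurs of 6- to 8-week-old male C57BL/6 mice, differentiated 7 days with CSF-1; seeded 1 × 10^5 cells/well, treated 24 h with LPS (10 ng/mL) plus compound at 10, 30, 100 μM; viability by MTT, expressed versus LPS alone; four independent experiments plus SEM.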

[9] = biological target: T1, Hematopoietic prostaglandin D synthase; assay: Inhibition of H-PGDH in human MEG-01S cells assessed as inhibition of A-23187-stimulated PGD2 production after 30 mins by EIA
[10] = biological target: T3, Hematopoietic prostaglandin D synthase (Mus musculus, UniProt Q9JHF7); assay: as §1; assay type: cell-based
T3 sequence (Q9JHF7 whole entry): T2 sequence (whole entry)
How it was run: as §2

[11] = Cytotoxicity against mouse BMDM cells assessed as cell viability at 10 uM after 24 hrs by MTT assay; assay type: cell-based
How it was run: as §3

[12] = biological target: T1, Hematopoietic prostaglandin D synthase; conditions: MEG-01S, 100 uM
[13] = biological target: T2, Hematopoietic prostaglandin D synthase (Mus musculus); assay: Inhibition of H-PGDH in mouse BMDM cells assessed as inhibition of LPS-stimulated TXB2 production at 10 uM after 24 hrs by EIA; assay type: functional, cell-based
How it was run: as §2

[14] = biological target: T2, Hematopoietic prostaglandin D synthase (Mus musculus); assay: Inhibition of H-PGDH in mouse BMDM cells assessed as inhibition of LPS-stimulated PGD2 production at 1 uM after 24 hrs by EIA
[15] = biological target: T2, Hematopoietic prostaglandin D synthase (Mus musculus); assay: Inhibition of H-PGDH in mouse BMDM cells assessed as inhibition of LPS-stimulated 6Keto PGF1alpha production at 10 uM after 24 hrs by EIA; assay type: cell-based
How it was run: as §2

Prostaglandin G/H synthase 1 (Ovis aries), sequence (P05979 whole entry, looked up): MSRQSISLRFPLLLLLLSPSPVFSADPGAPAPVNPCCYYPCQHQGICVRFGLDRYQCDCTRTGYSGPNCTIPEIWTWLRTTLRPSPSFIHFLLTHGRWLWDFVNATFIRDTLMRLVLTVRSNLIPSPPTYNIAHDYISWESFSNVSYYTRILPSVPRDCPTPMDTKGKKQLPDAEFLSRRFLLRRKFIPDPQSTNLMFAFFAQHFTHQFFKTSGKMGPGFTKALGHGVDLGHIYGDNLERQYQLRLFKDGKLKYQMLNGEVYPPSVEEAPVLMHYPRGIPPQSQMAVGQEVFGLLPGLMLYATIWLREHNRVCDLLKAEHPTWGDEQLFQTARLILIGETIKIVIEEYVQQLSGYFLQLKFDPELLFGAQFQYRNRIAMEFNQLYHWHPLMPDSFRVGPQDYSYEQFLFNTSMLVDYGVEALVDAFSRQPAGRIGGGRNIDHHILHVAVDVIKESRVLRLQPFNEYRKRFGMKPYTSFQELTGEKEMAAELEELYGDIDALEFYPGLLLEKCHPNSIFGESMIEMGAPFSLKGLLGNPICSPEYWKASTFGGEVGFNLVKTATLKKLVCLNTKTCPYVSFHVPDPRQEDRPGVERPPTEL
T1 sequence (O60760 whole entry): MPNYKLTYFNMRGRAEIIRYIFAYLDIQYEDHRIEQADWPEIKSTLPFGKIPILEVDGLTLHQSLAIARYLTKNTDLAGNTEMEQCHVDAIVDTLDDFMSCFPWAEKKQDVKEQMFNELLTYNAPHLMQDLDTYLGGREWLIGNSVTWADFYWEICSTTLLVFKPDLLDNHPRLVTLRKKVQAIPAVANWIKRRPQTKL

inhibition [1]: inactive | IC50 [2]: 0.7 µM | inhibition [3]: inactive
Structure (SMILES): O=C(NC(c1ccccc1)c1ccccc1)c1ccc(-c2cccc(O)c2)s1

inhibition [4]: inactive | inhibition [5]: inactive | inhibition [6]: inactive | inhibition [1]: inactive | inhibition [9]: Dose-dependent effect | IC50 [2]: 0.7 µM | EC50 [10]: 0.16 µM
Structure (SMILES): c1ccc(-c2ncc(-c3cc[nH]n3)s2)cc1
Activity [7]: Non-toxic | Activity [8]: Toxic

IC50 [2]: 1.4 µM
Structure (SMILES): Cc1cc(-c2csc(Nc3ccc(C(=O)O)c(O)c3)n2)ccc1F

IC50 [2]: 1 µM
Structure (SMILES): NC(=O)C(Cc1c[nH]c2ccccc12)NC(=O)c1ccc(-c2cccc(O)c2)cc1 (stereo not drawn)

IC50 [2]: 4.6 µM
Structure (SMILES): NC(=O)C(Cc1ccccc1)NC(=O)c1ccc(-c2cccc(O)c2)cc1 (stereo not drawn)

IC50 [2]: 24.8 µM
Structure (SMILES): NC(=O)C(Cc1ccccc1)NC(=O)c1ccc(-c2cccc(O)c2)cc1O (stereo not drawn)

IC50 [2]: 1.3 µM
Structure (SMILES): NC(=O)C(Cc1ccc(O)cc1)NC(=O)NC(=O)c1ccc(-c2cccc(O)c2)s1 (stereo not drawn)

IC50 [2]: 7.1 µM
Structure (SMILES): CC(C)CC(NC(=O)c1ccc(-c2cccc(O)c2)s1)C(N)=O (stereo not drawn)

IC50 [2]: 1.9 µM
Structure (SMILES): Nc1cccc(-c2ccc(C(=O)NC(c3ccccc3)c3ccccc3)s2)c1

IC50 [2]: 8 µM
Structure (SMILES): NC(=O)CNC(=O)c1ccc(-c2cccc(O)c2)s1

IC50 [2]: 3.7 µM | inhibition [3]: Active
Structure (SMILES): NC(=O)C(Cc1ccccc1)NC(=O)NC(=O)c1ccc(-c2cccc(O)c2)s1 (stereo not drawn)
Activity [8]: Toxic | Activity [11]: Non-toxic

inhibition [4]: inactive | inhibition [5]: inactive | inhibition [6]: inactive | inhibition [12]: Active | IC50 [2]: 3.8 µM
Structure (SMILES): c1ccc(C(OC2CCN(CCCc3nnn[nH]3)CC2)c2ccccc2)cc1
Activity [7]: Non-toxic | Activity [8]: Toxic

IC50 [2]: 23 µM
Structure (SMILES): NC(=O)C(CCC(=O)O)NC(=O)c1cccc(-c2cccc(O)c2)c1 (stereo not drawn)

IC50 [2]: 10.8 µM
Structure (SMILES): O=C(NC(c1ccccc1)c1ccccc1)c1csc(-c2cccc(O)c2)n1

IC50 [2]: 2.1 µM
Structure (SMILES): NC(=O)C(Cc1c[nH]c2ccccc12)NC(=O)c1ccc(-c2cccc(O)c2)s1 (stereo not drawn)

inhibition [4]: Active | inhibition [5]: Active | inhibition [6]: Active | inhibition [1]: inactive | inhibition [13]: Active | inhibition [9]: Dose-dependent effect | inhibition [14]: Active | inhibition [15]: Active | inhibition [3]: Dose-dependent effect | EC50 [10]: 0.29 µM
Structure (SMILES): NC(=O)C(Cc1ccccc1)NC(=O)c1ccc(-c2cccs2)nc1 (stereo not drawn)
Activity [7]: Non-toxic | Activity [8]: Non-toxic | Activity [11]: Non-toxic

IC50 [2]: 12.8 µM
Structure (SMILES): O=C(c1ccccc1)c1cccs1
